In the library only some 2% were active in any assay of this set; here they are far more common.
Xi reactivation: activators of inactive X chromosome reactivation, primary screen, imaging, XiGFP fibroblasts, GFP high-content imaging, set 2; 360,000 tested, 0.055% active; XiGFP mouse fibroblasts, % GFP-positive cells imaging, 3 d; cells co-treated with 5-aza-dC sensitizer; scaled so ellipticine positive control = 100%; activation, % at 7.58 µM; AID 743238, 2013;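 active means mean normalized replicate activation at least 10% and every replicate at or above 10%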;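 further: 0% = median of on-plate neutral control wells and 100% = ellipticine 6 µM median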
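System: XiGFP fibroblasts, SV40-immortalized. Medium: DMEM plus 5-aza-dC sensitizer. Doses: single point. Timing: 3 d treatment, 15 min room-temperature fixation. Control set: ellipticine 6 µM.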
SR-BI uptake up: activators of SR-BI mediated DiI-HDL uptake, primary screen, ldlA[mSR-BI] CHO cells, DiI fluorescence. 3 h; 100 = double the neutral-control signal. activation, % at 12.5 µM. 320,000 tested, 0.096% active;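 active means mean replicate activation of at least 60% and every replicate at or above 60%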;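 further: 0% = median plate neutral-control signal and 100% = twice that signal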
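Material: SR-BI-overexpressing, LDLR-lacking CHO cells; schedule: compound exposure 3 h, 37 °C; reagent: DiI-labelled HDL at 10 µg/mL final; technique: bottom-read fluorescence, 550/595 nm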
SR-BI HDL uptake: inhibitors of SR-BI mediated HDL lipid uptake, primary screen, ldlA[mSR-BI] cells, fluorescence, single point; Scavenger receptor class B member 1 (Mus musculus), Q61009; ldlA[mSR-BI] CHO cells, DiI-HDL uptake fluorescence, 3 h; inhibition, % at 12.5 µM; 320,000 tested, 0.96% active; AID 488896, 2010;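 active means mean replicate inhibition of at least 70% and a set share of replicates each scoring 70 or more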;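 further: 0% = median of neutral control wells and 100% = median of positive control wells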
Target sequence (Q61009 whole entry, looked up): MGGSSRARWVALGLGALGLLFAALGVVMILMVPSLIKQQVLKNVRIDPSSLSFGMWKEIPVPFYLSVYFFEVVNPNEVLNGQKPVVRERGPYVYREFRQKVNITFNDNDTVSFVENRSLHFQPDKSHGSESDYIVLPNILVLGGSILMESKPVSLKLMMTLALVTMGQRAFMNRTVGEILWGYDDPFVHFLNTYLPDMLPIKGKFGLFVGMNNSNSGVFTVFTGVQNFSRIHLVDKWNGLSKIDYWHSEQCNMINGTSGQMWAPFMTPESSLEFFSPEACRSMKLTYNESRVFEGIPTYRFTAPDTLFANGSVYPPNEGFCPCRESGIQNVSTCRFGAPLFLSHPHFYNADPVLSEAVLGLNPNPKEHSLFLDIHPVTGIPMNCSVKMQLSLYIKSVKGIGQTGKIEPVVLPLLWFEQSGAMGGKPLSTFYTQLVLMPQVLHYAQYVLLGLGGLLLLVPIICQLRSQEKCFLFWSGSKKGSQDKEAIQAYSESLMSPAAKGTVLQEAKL
ARNT TACC3 PPI: disruptors of ARNT/TACC3 protein interaction, primary screen, biochemical, AlphaScreen, single concentration; 390,000 tested, 0.66% active; Transforming acidic coiled-coil-containing protein 3 (Homo sapiens), Q9Y6A5; AlphaScreen His-ARNT PAS-B/GST-TACC3 binding, luminescence; TACC3 fragment carries E629A point mutation; inhibition, % at 9.99 µM;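 active means mean inhibition of replicates at least 50% and at least half of replicates each reaching 50%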;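 further: 0% = complete ARNT plus TACC3 wells and 100% = ARNT alone without TACC3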
NSD2 inh: NSD2 histone methyltransferase inhibitors, primary screen, biochemical, AlphaScreen, single concentration, set 2 | Histone-lysine N-methyltransferase NSD2 (Homo sapiens), O96028 | NSD2 peptide methylation, 120 min | inhibition, % at 12.5 µM | 310,000 tested, 0.54% active; in the data active means inhibition above about 50%
sPLA2-III inh: human group III sPLA2 inhibitors, primary screen, biochemical, QFRET, BODIPY PC-A2 liposome substrate; QFRET BODIPY PC-A2 liposome hydrolysis, fluorescence; Group 3 secretory phospholipase A2 (Homo sapiens), Q9NZ20; inhibition, % at 12.2 µM; 370,000 tested, 0.56% active;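 active means inhibition above mean plus 3 SD of compounds lying within the high and low control bounds, cut at about 19% in these data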;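 further: 0% = median of test compound wells and 100% = no enzyme DMSO wells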
hGIII sPLA2 conf: human group III sPLA2 inhibitors, confirmation, biochemical, QFRET, triplicate; shares compounds with sPLA2-III inh; recombinant hGIII-sPLA2, BODIPY PC-A2 QFRET fluorescence; inhibition, % at 12.2 µM; 2,000 tested, 34% active;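 active means mean inhibition across triplicates above the hit cutoff set in the earlier primary screen, cut at about 19% in these data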;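 further: 0% = enzyme with DMSO and 100% = DMSO wells lacking enzyme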
535nm interf: 535nm fluorescence optical interference, confirmation, artefact control for HGIII-sPLA2 inhibitor project, biochemical, QFRET | shares compounds with sPLA2-III inh | BODIPY FL product fluorescence interference | inhibition, % at 12.2 µM | 2,000 tested, 8.5% active | AID 743282, 2014;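 active means average inhibition above the solvent-only control mean plus 3 SD, cut at about 6% in these data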;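 further: 0% = DMSO with substrate plus product and 100% = DMSO with substrate alone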
Active calls of the source: *; x = no result given; ! = a repeat was not active.

SMILES | Xi reactivation | SR-BI uptake up | SR-BI HDL uptake | ARNT TACC3 PPI | NSD2 inh | sPLA2-III inh | hGIII sPLA2 conf | 535nm interf
CCCNC(=O)c1onc(CS(=O)(=O)c2cccc(OC)c2)c1C(=O)NCCC | 0.0 | 6.3 | -6.3 | -0.3 | x | 5.6 | x | x
FC(F)(F)c1cccc(CC2CN(Cc3ccccc3)Cc3ccccc3N2c2cc(Cl)cc(Cl)c2)c1 (configuration not stated) | -0.1 | x | x | x | x | 27.0* | -4.0 | 3.2
O=C(C[C@@H]1C[C@H]2c3cc(NS(=O)(=O)c4ccc(F)cc4)ccc3O[C@H]2[C@@H](CO)O1)NCCc1ccccc1 | 0.0 | x | x | 0.3 | x | x | x | x
CC(C)N=c1scc(-c2ccco2)n1/N=C/c1ccc(O)c(O)c1 | x | -53.8 | 53.8 | 26.8 | x | 15.3 | x | x
Cc1ccc2cc(C#N)c(SCC(=O)N3CCCc4ccccc43)nc2c1C | x | -0.1 | 0.1 | -1.7 | -9.7 | 19.6* | -2.7 | -4.3
CC(C)NC(=O)Nc1ccc2c(c1)C(=O)N([C@H](C)CO)C[C@H](C)[C@H](CN(C)Cc1ccc(Oc3ccccc3)cc1)O2 | -1.4 | x | x | 5.2 | x | x | x | x
O=C(NNC(=S)Nc1ccccc1Cl)c1ccccc1Br | 0.0 | -5.9 | 5.9 | 22.6 | 0.4 | 22.4* | 25.9* | 5.8
CC=Cc1ccc2n(c1=O)C[C@@H]1[C@@H](CO)[C@H](C(=O)NC3CCC3)[C@H]2N1S(=O)(=O)c1cn(C)cn1 (mixture of isomers) | 0.3 | x | x | 5.0 | x | x | x | x
O=S(=O)(/N=C(/Nc1cc(N2CCOCC2)ncn1)c1ccc(F)cc1)c1ccccc1 | 2.2 | 1.3 | -1.3 | 0.0 | -1.9 | 19.6*! | 3.7 | -5.7
O=C(NC(=S)Nc1ccc(CN2CCOCC2)cc1)c1cccc([N+](=O)[O-])c1 | 0.0 | 15.1 | -15.1 | 3.7 | -5.0 | 19.3* | 3.3 | -5.7
COc1cc2c(cc1OC)C(c1ccccc1)=NCC2 | 0.0 | 17.7 | -17.7 | -5.8 | -1.2 | 26.6* | 0.1 | -11.4
CO[C@H]1CN(C)C(=O)c2cc(NC(=O)c3ccccc3)ccc2OC[C@@H](C)N(C(=O)C2CC2)C[C@@H]1C | 0.5 | x | x | 1.8 | x | x | x | x
CCOC(=O)c1cc2sccc2n1CC(=O)Nc1ccc(OC)cc1OC | x | -17.6 | 17.6 | -2.9 | -1.7 | 20.9* | -25.4 | -17.9
O=C(Nc1nnc(-c2ccncc2)o1)C1CCCCC1 | 0.4 | 1.3 | -1.3 | 28.8 | -2.1 | 2.6 | x | x
Clc1ccc2nc(N3CCNCC3)nc(-c3ccccc3)c2c1 | x | 19.9 | -19.9 | -19.7 | x | 14.9 | x | x
CC(OC(=O)c1ccc(NC(N)=O)cc1)C(=O)Nc1ccc2c(c1)OCCO2 (configuration not stated) | 0.0 | -6.8 | 6.8 | 0.1 | 3.0 | -0.1 | x | x
O=C(/C=C/c1cccs1)NNC(=O)c1ccccc1 | -0.1 | 10.4 | -10.4 | -4.6 | 2.6 | 19.8* | -1.0 | -4.8
C[C@H]1CN([C@@H](C)CO)C(=O)c2cccc(NC(=O)c3ccncc3)c2O[C@H]1CN(C)Cc1ccc(Cl)c(Cl)c1 | 0.1 | x | x | 1.6 | x | x | x | x
COc1cc(NC(=S)NC(=O)c2ccc(C)cc2C)ccc1NC(=O)c1cccs1 | x | -31.6 | 31.6 | -1.3 | -4.0 | 1.1 | x | x
COc1ccc(/C=N\NC(=S)SCN2C(=O)C3CCC(C)(C2=O)C3(C)C)cc1 (configuration not stated) | x | 15.4 | -15.4 | 7.1 | 3.5 | 9.5 | x | x
CCOC(=O)[C@H]1[C@H]2COc3cc(OC)ccc3[C@@H]2N2C(=O)c3cc(F)c(F)cc3NC(=O)[C@@]12C | -0.2 | -0.3 | 4.2 | 0.4 | x | 24.7* | 19.5* | -14.2
CCCOc1ccc(C(=O)NNC(=S)NC(=O)c2ccccc2[N+](=O)[O-])cc1 | 0.0 | 2.6 | -2.6 | 20.9 | 2.5 | 21.2* | 31.1* | -4.0
O=S(=O)(/N=C(/Nc1cc(N2CCOCC2)ncn1)c1ccccc1)c1ccccc1 | x | 4.7 | -4.7 | -2.2 | -0.3 | 5.7 | x | x
C[C@H]1CN([C@@H](C)CO)C(=O)Cc2cc(N(C)C)ccc2O[C@H]1CN(C)Cc1ccc(-c2ccccc2)cc1 | 0.2 | x | x | 21.3 | x | x | x | x
CCOC(=O)N1CCC(NC(=O)c2cc(C)c3c(C)nn(-c4ccccc4)c3n2)CC1 | x | -39.9 | 39.9 | -1.8 | -1.0 | -3.3 | x | x
SMILES | Xi reactivation | SR-BI uptake up | SR-BI HDL uptake | ARNT TACC3 PPI | NSD2 inh | sPLA2-III inh | hGIII sPLA2 conf | 535nm interf
CCS(=O)(=O)N1Cc2cc(C(=O)N(C)C)nc(-c3cccc(-c4ccc(F)cc4)c3)c2[C@H]1CCO | -0.1 | x | x | x | x | 4.5 | x | x
Cc1cc(C(=O)Nc2nnc(-c3ccccc3)s2)no1 | x | 9.9 | -9.9 | -3.8 | -5.2 | 0.5 | x | x
O=C(Nc1ccc(NC(=O)c2ccccc2Cl)cc1)c1cccnc1 | 0.2 | -1.5 | 1.5 | -4.9 | 0.8 | -0.6 | x | x
CCN(CC)C(=O)c1ncn2c1c(=O)[nH]c1ccccc12 | 0.4 | x | x | x | x | 19.5* | 5.7 | -1.8
O=[N+]([O-])c1ccccc1CNC(Cc1ccccc1)c1ccccc1 (configuration not stated) | x | -7.7 | 7.7 | -46.2 | -0.9 | 23.5* | 2.4 | -11.2
Cc1ccc(CN2CCN(/N=C/c3ccc(N(C)C)cc3)CC2)cc1 | -0.1 | 2.7 | -2.7 | 9.1 | 2.2 | 21.5* | 12.4 | -4.3
CCOc1ccccc1N1CCN(Cc2ccco2)CC1 | x | 21.3 | -21.3 | -12.3 | 0.4 | 1.6 | x | x
CC(C)CNC(=O)/C=C/c1cccs1 | 0.3 | 9.1 | -9.1 | -9.5 | 23.1 | 21.6* | -0.2 | -1.8
C[C@@H]1CN([C@@H](C)CO)C(=O)Cc2cc(N(C)C)ccc2O[C@H]1CN(C)Cc1ccc(C(F)(F)F)cc1 | 0.4 | x | x | 24.0 | x | x | x | x
Cc1cc(C(F)(F)F)nc(-n2cc(-c3ccccc3)nn2)n1 | 0.0 | -31.3 | 31.3 | -1.4 | -2.2 | -8.5 | x | x
S=c1[nH]cc(Cc2ccccc2)s1 | 0.1 | 27.7 | -27.7 | x | 17.6 | 38.1* | 27.1* | -2.3
COc1ccc(NC(=O)c2cnn(-c3ccccc3)c2C)c(OC)c1 | 0.1 | 7.9 | -7.9 | 4.2 | x | 11.5 | x | x
O=C(NNC(=O)C1CCN(S(=O)(=O)c2ccc(Cl)cc2)CC1)c1ccccc1O | 0.0 | -37.5 | 37.5 | -2.0 | -1.4 | 20.6* | 3.7 | -5.1

Screening results (PubChem BioAssay)
